Experimental data of several laboratories.
Each line is one published result; the experiments were not run side by side.

Cc1cc(C)nc(Nc2ncc(C(=O)NCCc3c(C)[nH]c4ccccc34)cn2)c1 — microsomal CLint (metabolic stability; rat, liver microsomes; 1 µM): 185 µL/min/mg
N=c1c2c(-c3ccccc3)c(-c3ccccc3)n(Cc3ccccc3)c2ncn1[C@H]1CC[C@H](O)CC1 — scaled CLint (metabolic stability; Sprague-Dawley rat, hepatocytes; 1 µM): 19 mL/min/kg
Nc1nc2[nH]cc(CCc3ccc(C(=O)N[C@@H](CCC(=O)O)C(=O)O)cc3)c2c(=O)[nH]1 — clearance (human, plasma; intravenous, 500 mg/m², patients): 81.7 mL/min
NC(=O)[C@@H]1CC(F)(F)CN1C(=O)c1ccc(N2CC(F)(F)C2)c(OCC2CC2)n1 — hepatocyte CLint (metabolic stability; human, hepatocytes): 14 µL/min/10⁶ cells
C[C@H]1COCCN1c1nc(NCc2cccnc2C(F)(F)F)c2cccnc2n1 — hepatocyte CLint (metabolic stability; rat, hepatocytes): 5 µL/min/10⁶ cells
C=CCNc1c(O)cc2c(O)c1C[C@@H](C)C[C@H](OC)[C@H](O)[C@@H](C)/C=C(\C)[C@H](OC(N)=O)[C@@H](OC)/C=C\C=C(/C)C(=O)N2 — clearance (human, plasma; intravenous, 400 mg/m², patients, infusion): 1630 mL/min
COc1ccnc(C(=O)N[C@H]2COC(=O)[C@H](Cc3ccccc3)[C@@H](OC(=O)C(C)C)[C@H](C)OC2=O)c1OCOC(=O)C(C)C — LD50 (rat; oral): > 2000 mg/kg
Cc1c(C(=O)Nc2ccc(OC(F)(F)F)cc2)nc(-c2ccc(Cl)cc2Cl)n1-c1ccc(OS(=O)(=O)CCC(F)(F)F)cc1 — logD (shake flask; aqueous buffer; pH 7.4): > 4
NCCCNCCCCNCCCNc1cc2nc(-c3ccccc3Cl)[nH]c(=O)c2cc1F — LD50 (male Sprague-Dawley rat; oral): > 1000 mg/kg
